Source: article PMC5551971 (ACS chemical biology, 2017)
Entries after “also recorded” stand apart in the source; their conditions may differ.

Columns and labels:
SRC = SRC (Homo sapiens, UniProt P12931); experiment: In vitro kinase assay panel; type: biochemical; details: 100 nM or 1000 nM AZD1775
[1] = tested on: cWEE1-KO[18] and cWEE1-KO[19] H322 WEE1 knockout clones; experiment: Immunoblot analysis of γH2AX in WEE1 CRISPR-Cas9 knockout clones; type: cell-based; details: 4 h, 1 μM AZD1775
How it was run: (§1)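 H322 cells and H322-derived CRISPR-Cas9 clones were used: WEE1 knockouts made by targeting the exon 1/intron 1 splice site, plus a control clone with WEE1 intact. Cells were exposed for 4 h to 1 μM test compound or to cisplatin (14 μM in the H322/H1648 comparison; 17 μM in the parental/clone comparison). γH2AX and total H2AX were detected by immunoblot, tracking the ~16 kDa and mono-ubiquitinated ~25 kDa γH2AX bands.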

H322 cells [2] = experiment: Immunoblot analysis of PARP1 and caspase 3 cleavage; type: cell-based
PLK1 [3] = biological target: T1, PLK1 (Homo sapiens, UniProt P53350); experiment: In vitro kinase assay; type: biochemical
T1 sequence (P53350 whole entry): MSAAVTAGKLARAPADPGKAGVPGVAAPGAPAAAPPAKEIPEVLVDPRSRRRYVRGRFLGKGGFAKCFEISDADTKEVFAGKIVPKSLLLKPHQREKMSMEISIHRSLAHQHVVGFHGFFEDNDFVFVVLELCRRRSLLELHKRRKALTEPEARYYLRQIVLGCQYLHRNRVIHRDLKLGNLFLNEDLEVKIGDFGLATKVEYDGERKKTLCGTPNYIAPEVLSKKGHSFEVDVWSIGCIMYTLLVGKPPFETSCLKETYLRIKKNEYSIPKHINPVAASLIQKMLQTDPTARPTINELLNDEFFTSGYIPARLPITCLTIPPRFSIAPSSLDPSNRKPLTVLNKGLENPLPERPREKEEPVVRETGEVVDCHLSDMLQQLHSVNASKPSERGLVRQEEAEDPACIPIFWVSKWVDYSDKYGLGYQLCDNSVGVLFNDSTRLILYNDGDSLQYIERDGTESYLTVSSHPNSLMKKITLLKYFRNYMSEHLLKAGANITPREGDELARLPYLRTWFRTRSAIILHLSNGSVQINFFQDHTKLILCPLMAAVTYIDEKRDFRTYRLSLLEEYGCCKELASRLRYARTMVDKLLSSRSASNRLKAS

[4] = tested on: H322, A427, H1155 and H1648 NSCLC cells; experiment: Cell viability of NSCLC cell lines, 72 h treatment; type: cell-based; details: several NSCLC cell lines, single agent
PLK1 [5] = biological target: T1, PLK1; experiment: In vitro kinase assay panel; type: biochemical; details: 100 nM or 1000 nM AZD1775
H322 cells [6] = experiment: Immunoblot analysis of γH2AX; type: cell-based; details: 4 h; for induction of DNA damage (γH2AX): parental H322 and cWEE1 control cells, AZD1775 1 μM or cisplatin 17 μM
How it was run: as §1

[7] = tested on: cWEE1-KO[18] and cWEE1-KO[19] H322 WEE1 knockout clones; experiment: CellTiterGlo viability of H322 WEE1 CRISPR-Cas9 knockout clones; type: cell-based; details: 72 h
PLK1 [8] = biological target: T1, PLK1; experiment: i-AZD1775 affinity pulldown with AZD1775 competition, PLK1 immunoblot; type: binding; details: H322 whole cell lysates, 20 μM free AZD1775
LYN = LYN (Homo sapiens, UniProt P07948); experiment: In vitro kinase assay panel; type: biochemical; details: 100 nM or 1000 nM AZD1775
LYN, sequence (P07948 whole entry): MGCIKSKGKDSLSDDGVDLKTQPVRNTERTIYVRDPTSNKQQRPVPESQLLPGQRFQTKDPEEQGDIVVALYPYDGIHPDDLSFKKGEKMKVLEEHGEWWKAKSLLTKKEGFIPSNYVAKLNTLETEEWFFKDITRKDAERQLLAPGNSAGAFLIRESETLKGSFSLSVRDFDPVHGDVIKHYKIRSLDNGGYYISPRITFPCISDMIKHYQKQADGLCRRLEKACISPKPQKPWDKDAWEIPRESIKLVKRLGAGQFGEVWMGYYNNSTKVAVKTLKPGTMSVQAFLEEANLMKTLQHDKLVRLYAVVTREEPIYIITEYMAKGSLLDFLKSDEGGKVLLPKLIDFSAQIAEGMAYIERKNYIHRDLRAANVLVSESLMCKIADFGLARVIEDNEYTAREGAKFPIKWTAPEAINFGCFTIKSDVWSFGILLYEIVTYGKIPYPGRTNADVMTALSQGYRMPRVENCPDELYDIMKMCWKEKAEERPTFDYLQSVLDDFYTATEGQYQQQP

SRC, sequence (P12931 whole entry): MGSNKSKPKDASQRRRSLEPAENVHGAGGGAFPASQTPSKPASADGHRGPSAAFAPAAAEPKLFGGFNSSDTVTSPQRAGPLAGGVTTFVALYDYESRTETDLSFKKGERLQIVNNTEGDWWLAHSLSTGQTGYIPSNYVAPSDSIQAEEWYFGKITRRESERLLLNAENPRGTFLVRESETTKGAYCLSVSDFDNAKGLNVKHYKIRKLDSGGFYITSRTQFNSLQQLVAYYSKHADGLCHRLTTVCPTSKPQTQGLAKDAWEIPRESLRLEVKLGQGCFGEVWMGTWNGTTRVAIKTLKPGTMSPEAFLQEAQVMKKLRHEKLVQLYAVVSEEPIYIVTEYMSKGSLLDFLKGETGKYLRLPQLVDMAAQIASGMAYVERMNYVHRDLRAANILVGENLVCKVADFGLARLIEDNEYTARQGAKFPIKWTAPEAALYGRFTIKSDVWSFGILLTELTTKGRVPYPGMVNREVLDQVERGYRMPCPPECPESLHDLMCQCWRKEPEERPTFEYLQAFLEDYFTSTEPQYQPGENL

| Structure (SMILES) | SRC inhibition (SRC) | γH2AX in WEE1 knockout clones [1] | PARP1 and caspase-3 cleavage (apoptosis induction) (H322 cells [2]; H322 versus H1648 cells, 48 h) | IC50 (PLK1 [3]) [nM] | inhibition of viability, potency [4] | PLK1 inhibition (PLK1 [5]) | phosphorylation of Serine 139 in histone H2AX (γH2AX) (H322 cells [6]; H322 cells, 1 μM AZD1775) | induction of DNA damage (γH2AX) (H322 cells [6]) | sensitivity of WEE1-reconstituted clone cWEE1-KO[18](RC9) [7] | PLK1 enrichment in i-AZD1775 pulldown on competition with AZD1775 (PLK1 [8]) | LYN inhibition (LYN) | apoptosis by PARP1 and caspase 3 cleavage (H322 cells [2]; H322 cells, 0.03 μM BI-2536 compared with 1 μM AZD1775) |
| --- | --- | --- | --- | --- | --- | --- | --- | --- | --- | --- | --- | --- |
| C=CCn1c(=O)c2cnc(Nc3ccc(N4CCN(C)CC4)cc3)nc2n1-c1cccc(C(C)(C)O)n1 [AZD1775] | potent AZD1775 targets | further increased γH2AX | markedly more pronounced in H322 cells than in H1648 | 22 to 34 | sub- to low micromolar potency | potent AZD1775 targets | potently increased | can induce DNA damage | completely reversed the sensitizing effect | completely abrogated its enrichment | potent AZD1775 targets |  |
| CC[C@@H]1C(=O)N(C)c2cnc(Nc3ccc(C(=O)NC4CCN(C)CC4)cc3OC)nc2N1C1CCCC1 [BI-2536] |  |  |  |  |  |  |  |  |  |  |  | strongly induced apoptosis; also recorded: higher degree of apoptosis than 1 μM AZD1775 |
| N.N.[Cl][Pt][Cl] [cisplatin] |  |  |  |  |  |  |  | can induce DNA damage |  |  |  |  |
